# SKKanGAS inh: blocks kanamycin growth of S. pyogenes SKKanGAS strain. BacTiter-Glo, 6 h. inhibition, % at 7.5 µM. hit rate 1.3% among 300,000. AID 1662;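 active means mean replicate score, as percent of positive control median, at least 50; inconclusive means mean below 50 but one replicate at or above 50; inactive means mean and every replicate below 50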;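 further: strain carries kanamycin resistance gene driven by streptokinase promoter and grows in 40 µg/ml kanamycin; loss of luminescence reflects streptokinase promoter inhibition or plain growth inhibition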
# Calb FLC: affects C. albicans growth with fluconazole. C. albicans CaCi-2 (fluconazole-resistant clinical isolate) + fluconazole, Alamar Blue growth, 48 h. AID 1979. hit rate 0.57% among 300,000. growth inhibition, % (test concentration not listed);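 active means growth inhibition above about 58% in most replicates, limit read from the data, passing the limit was not always enough; inconclusive means exactly half the replicates above a set limit; inactive means most replicates below a set limit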;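 further: all wells also contain fluconazole at 8 µg/ml as a sub-toxic cotreatment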
# T cruzi repl: T. cruzi replication inhibition; T. cruzi beta-gal in NIH3T3, luminescence, 90 h; inhibition, % (concentration not given with the values); hit rate 1.4% among 300,000;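 active means mean inhibition across valid replicates above about 55%, limit read from the data; inconclusive means mean below that limit but half or more replicates reach it; inactive means mean below it, under half of replicates reach it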;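 further: signal also drops with host cell toxicity which is not excluded here; higher percent means less beta-gal luminescence so fewer parasites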
#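 System: mouse NIH/3T3 fibroblasts infected with β-gal-expressing T. cruzi Tulahuen C4 / Input: NIH/3T3 cells, 5,000 per well / Buffer or medium: Low-serum DMEM with 2% FBS / Probe or stimulus: 5000 reporter trypomastigotes per well / Schedule: ≥90 h infection period, 3 h prior cell attachment / Measured by: GalScreen luminescence, 60 min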
# CSC inhib: cancer stem cell inhibition. cancer stem cell-like cells viability, luminescence. inhibition, % at 7.5 µM. hit rate 1.1% among 300,000. AID 2717; in the data active means inhibition above about 75%; inconclusive means no clear call, values can overlap the other calls; tested in HMLE shEcad cells
# Beta cell apopt: blocks beta cell apoptosis | AID 435005 | INS-1E cytokine-induced death, ATP luminescence, 48 h; percent of positive-control rescue, neutral wells zero | protection from apoptosis, % (no concentration beside the values) | hit rate 0.8% among 300,000;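 active means Every replicate reaches about 75%, or at least half do and their mean reaches it too, limit read from the data; inconclusive means At least half of replicates reach the limit but their mean does not; inactive means Under half of replicates reach the limit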;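 further: higher means more ATP so stronger rescue from cytokine killing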
# Mdm2-MdmX inh: disrupts the human Mdm2-MdmX interaction; O15151+Q00987; SaOS-2 split-luciferase Mdm2/MdmX complementation, luminescence; inhibition, % at 8 µM; hit rate 3% among 330,000; AID 485346;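 active means inhibition of at least 50% at 8 µM in the primary screen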
# Numbers stand for hits; . = inactive; ? = inconclusive; / = no result shown. Shown are actives, neighbours in structure and some others; about 5.7% of the full set was active somewhere.
SMILES,SKKanGAS inh,Calb FLC,T cruzi repl,CSC inhib,Beta cell apopt,Mdm2-MdmX inh
O=C(CSc1ccccn1)N/N=C/c1ccccc1[N+](=O)[O-],.,.,.,.,.,.
CC(C)N1CCN(Cc2ccc3c(c2)Cc2ccccc2-3)CC1CCO (configuration not stated),.,.,58,.,.,.
Cc1ccc(NC(=O)c2cc(S(=O)(=O)NCCC3=CCCCC3)ccc2F)cc1,.,.,.,/,105,.
O=c1c2ccccc2sn1-c1ccc(S(=O)(=O)N2CCCC2)cc1,.,.,63,.,.,.
Cc1cccc(C)c1N1CCN(CCn2c(=S)[nH]c3ccccc3c2=O)CC1,.,.,.,.,.,.
O=C(COC(=O)C1CC2C=CC1C2)Nc1c(Br)cc([N+](=O)[O-])cc1Br (configuration not stated),/,/,/,.,.,.
O=C(CN1C(=O)COc2ccccc21)NCCCN1CCc2ccccc2C1,.,101,.,.,.,.
COc1ccccc1C(CNc1ccc(S(=O)(=O)N2CCCC2)cc1[N+](=O)[O-])N(C)C (configuration not stated),.,.,.,.,.,.
CC(=O)N/C(=C/c1ccc(OS(=O)(=O)c2ccc(C)cc2)cc1)C(=O)Nc1ccc(C(=O)O)cc1,.,.,.,.,.,.
COc1cccc(CSCC(=O)NCCc2ccccc2)c1OC,.,.,.,.,.,.
CCC(=O)N1CC2(CC(c3cccc(NC(=O)CC(c4ccccc4)c4ccccc4)c3)=NO2)C[C@H]1C(N)=O (some centres not stated),.,.,.,.,.,.
COc1ccc(CN2CCCCCC2)cc1Br,.,.,.,.,.,.
Cc1ccc(-n2nc3c(N4CCC(C(=O)N5CCN(C)CC5)CC4)nnc(C)c3c2C)cc1,.,.,.,.,.,.
CCOc1cc(/C=C(/C#N)c2nc3ccccc3[nH]2)ccc1Oc1ccc([N+](=O)[O-])cn1,.,.,.,.,.,.
Cc1cc(C2=NNC(=Nc3ccccc3)SC2)c(C)n1C,.,.,.,.,.,.
N/C(Cc1nc(-c2ccc(Br)cc2)cs1)=N\O,.,98.7,.,.,.,.
CCc1noc(C)c1C(=O)N(CC)CC(=O)NCc1ccc(Cl)cc1,/,/,/,.,.,.
C/C(=N/NC(=O)c1cc(O)c(O)c(O)c1)c1ccc([N+](=O)[O-])cc1,.,91,.,/,/,/
O=C(COc1ccc(C(=O)O)cc1)Nc1cccc(C(F)(F)F)c1,.,.,.,/,/,.
COc1cc(/C=C2/SC(=S)NC2=O)ccc1OS(=O)(=O)c1ccc(C)cc1,.,.,.,102,.,.
CCCCn1c(NS(=O)(=O)c2ccc(C)cc2)c(S(=O)(=O)c2ccccc2)c2nc3ccccc3nc21,.,.,.,108,.,/
CC(C)CC(=O)Nc1ccc(C(=O)NNC(=S)NC(=O)C2CCCCC2)cc1,93.4,.,.,.,.,.
CC(=O)c1ccc(OCCCC(=O)N(CCC2=CCCCC2)c2c(N)n(Cc3ccccc3)c(=O)[nH]c2=O)cc1,.,.,.,.,.,.
CCOc1ccccc1C(=O)N[C@H](C(=O)Nc1nc2c(s1)CCCC2)C(C)C,.,.,69,.,.,.
Oc1c(C(Nc2cccc(C(F)(F)F)c2)c2cccnc2)ccc2cccnc12 (configuration not stated),?,96,?,.,.,.
SMILES,SKKanGAS inh,Calb FLC,T cruzi repl,CSC inhib,Beta cell apopt,Mdm2-MdmX inh
Cn1c(NNC(=O)c2cccc3ccccc23)cc(=O)n(C)c1=O,.,.,.,.,.,.
C/C(Cn1cnc([N+](=O)[O-])n1)=N\NC(=O)c1ccccc1O,.,.,56,.,.,.
CC(C)(C)c1ccc(OCC(=O)NNC(=S)NC(=O)c2ccco2)c(Br)c1,119,.,.,.,.,.
CCCCNc1nc(Nc2ccc(C)c(Cl)c2)c2cnn(C)c2n1,.,.,.,82,.,.
CCN(CC(=O)Nc1ccccc1C(F)(F)F)C(=O)c1cc(-c2ccccc2)nn1-c1ccccc1,51,.,.,/,.,.
S=C(NCC1COc2ccccc2O1)Nc1ccccc1 (configuration not stated),.,.,.,.,.,.
Cc1nn(Cc2cccc(F)c2)c(C)c1NC(=O)c1ccc(COc2ccccc2Cl)cc1,.,.,57.3,101.3,.,.
CCCCN(CCCC)S(=O)(=O)c1ccc(NC(=O)c2cccs2)cc1,.,.,56,/,.,.

# Source: PubChem BioAssay (several laboratories)
